# In the library only some 4.1% were active in any assay of this set; here they are far more common.
# KCC2 mod – KCC2 cotransporter modulators, thallium flux, primary screen, cell-based, HEK293 KCC2, FluoZin-2 fluorescence, MLSMR; AID 1456, 2008; B-score of Tl+ flux slope (higher = more flux/activation; lower = inhibition) at 10 µM; KCC2 cells, thallium flux FluoZin-2 fluorescence; 190,000 tested, 2.2% active;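 active = thallium flux slope and its plate-corrected score both differing from the plate sample mean at a set confidence after two filtering rounds, in either direction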;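 note: slope of fluorescence scaled to starting intensity during 10 to 20 s after thallium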
# KCNK9 block – KCNK9 potassium channel inhibitors, primary screen, HEK293 cells, thallium flux | FluxOR thallium flux fluorescence; active compounds read low | AID 488922, 2010 | Potassium channel subfamily K member 9 (Homo sapiens), Q9NPC2 | 310,000 tested, 1.2% active | B-score at 10 µM;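 active = ratio B-score over 3 SD below the library mean, with starting fluorescence within 5 SD of its mean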;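 note: negative B-score means less thallium flux so channel inhibition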
# hERG rescue – hERG rescue from dofetilide block, primary screen, cell-based, CHO-hERG, FluxOR thallium flux, dofetilide IC70. Voltage-gated inwardly rectifying potassium channel KCNH2 (Homo sapiens), Q12809. dofetilide IC70 present. activation (rescue from dofetilide block), less the hit threshold, % at 10 µM. 310,000 tested, 0.51% active. AID 1511, 2009;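 active = activation above the mean of controls blocked by dofetilide plus 5 SD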;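 note: thallium influx through hERG after potassium depolarization seen as dye fluorescence rise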
# KCNK3 block – human KCNK3 channel inhibitors, primary screen, CHO cells, FluxOR thallium flux, B-score. Potassium channel subfamily K member 3 (Homo sapiens), O14649. FluxOR fluorescence; active compounds read low. B-score at 10 µM. 340,000 tested, 0.84% active;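 active = B-score under library mean minus 4 SD, starting fluorescence ratio at most library mean plus 5 SD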;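 note: more negative B-score means stronger inhibition of thallium flux through KCNK3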
# KCNQ1 block – inhibitors of human KCNQ1 channel, primary screen, cell-based, thallium flux, high-throughput | Potassium voltage-gated channel subfamily KQT member 1 (Homo sapiens), P51787 | 310,000 tested, 1.3% active | CHO-K1 KCNQ1, FluxOR thallium flux fluorescence; active compounds read high | B-score at 10 µM;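 active = compounds whose thallium flux B-score, printed positive for inhibition, exceeds three library SD while starting fluorescence stays within three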;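 note: channel opened by potassium depolarization with thallium stimulus after 20 min compound exposure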
# KCNQ1 act – potentiators or activators of KCNQ1 channel, primary screen, cell-based, thallium flux, high-throughput | Potassium voltage-gated channel subfamily KQT member 1 (Homo sapiens), P51787 | CHO-K1 KCNQ1, thallium flux FluxOR fluorescence; active compounds read high | B-score at 10 µM | 310,000 tested, 0.35% active;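 active = fluorescence ratio B-score, a plate-corrected score, at least three library SD, with initial intensity B-score within 5 SD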
#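 Medium – assay buffer, equal DMSO in all wells · Material – CHO-K1 cell line with stable KCNQ1 potassium channel expression · Signal – kinetic FluxOR thallium fluorescence, 10-s 1-Hz baseline, 110-s post-stimulus read · Compound – single concentration per compound, DMSO matched to controls · Schedule – 37 °C overnight plating, 90-min dark dye load, 20-min compound pretreatment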
# KCC2 secondary – KCC2 modulators in sodium-free buffer, confirmation, cell-based, HEK293 KCC2, thallium flux, secondary assay | shares compounds with KCC2 mod | 3,700 tested, 15% active | FluoZin2 fluorescence; active compounds read high | normalised thallium flux (F/F0 slope) at 10 µM;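 active = thallium flux slope above the same plate's solvent-only control mean plus 3 SD; inconclusive = the two replicate wells disagree; inactive = no significant difference from solvent-only control wells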
# KCC2 bumet counter – thallium flux persisting under bumetanide in KCC2 cells, confirmation, counter-screen for KCC2 modulator project, cell-based, HEK293 KCC2, FluoZin2, secondary assay 3; normalized thallium flux at 10 µM; AID 1714, 2009; HEK293-KCC2 + bumetanide/ouabain; active compounds read high; shares compounds with KCC2 mod; 3,700 tested, 49% active;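 active = thallium entry rate above the same plate's blocked-transporter control wells by more than 3 SD; inconclusive = the two repeat wells disagree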;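 note: raw slope of fluorescence over initial fluorescence between 10 and 20 s after thallium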
# KCC2 sec2 – KCC2 modulators without ouabain present, confirmation, cell-based, HEK293 KCC2, thallium flux, FluoZin2, secondary assay 2. shares compounds with KCC2 mod. AID 1715, 2009. normalized thallium flux at 10 µM. thallium flux FluoZin2 fluorescence; actives lie on both sides; F/F0 rise rate, 10–20 s post-thallium. 3,700 tested, 23% active;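 active = thallium flux slope more than 3 SD above or below the plate's solvent-only control mean, mostly below; inconclusive = the two repeat wells disagreed; inactive = no significant shift from solvent-only controls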;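 note: raw slope with 0.1% DMSO as baseline and bumetanide as block control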
# HEK293 Tl flux – thallium flux modulation in parental HEK cells, confirmation, counter-screen for KCC2 modulator project, cell-based, counterscreen 1; shares compounds with KCC2 mod; HEK293 parental cells, thallium flux FluoZin2, ouabain; baseline-ratio fluorescence slope, 10–20 s after thallium; thallium flux rate (normalised fluorescence) at 10 µM; 3,700 tested, 46% active; AID 1716, 2009;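 active = thallium flux rate significantly above the same plate's solvent-only control wells, beyond their mean plus 3 SD; inconclusive = the two replicate wells gave conflicting results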
# KCC2 retest ouab – KCC2 inhibitors and activators, ouabain retest, confirmation, HEK-KCC2 cells | shares compounds with KCC2 mod | HEK293-KCC2, thallium flux FluoZin2 fluorescence; bidirectional: low = inhibitor, high = activator | raw Tl+ flux slope (below DMSO = inhibition, above = activation) at 10 µM | 3,700 tested, 48% active;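 active = thallium flux slope beyond 3 SD from same-plate DMSO control mean in most replicates, usually higher, sometimes lower; inconclusive = repeat tests gave conflicting results; inactive = no significant difference from controls in most replicates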;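 note: slope of initial-normalized fluorescence between seconds 10 and 20 after thallium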
# HEK counter2 – native HEK Tl+ uptake effects, second counter-screen – HEK cells, counterscreen 2, counter-screen for KCC2 modulator project, confirmation | HEK293 parental, thallium flux FluoZin-2 fluorescence slope | 3,700 tested, 33% active | thallium flux slope at 10 µM | shares compounds with KCC2 mod;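 active = thallium flux slope above the same plate's solvent-control mean plus 3 SD in both duplicate wells; inconclusive = duplicate wells that disagreed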;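 note: run without ouabain in cells lacking the KCC2 cotransporter; slope of fluorescence scaled to its starting value between 10 and 20 s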
# KCNK9 block conf – KCNK9 potassium channel inhibitors, confirmation, HEK293 cells, thallium flux, duplicate; inhibition, % at 10 µM; FluxOR thallium flux fluorescence; 4,900 tested, 43% active; shares compounds with KCNK9 block; AID 492992, 2010;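 active = thallium signal inhibited by more than 5 SD of the compound-free buffer control wells, on both duplicate plates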;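 note: 0% = assay buffer control wells without compound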
# Kir2-1 spec – mouse Kir2.1 channel inhibition, confirmation, selectivity assay for KCNK9 modulator project, cell-based, HEK293, thallium flux. shares compounds with KCNK9 block. Kir2.1 cells, FluxOR thallium flux fluorescence. inhibition, % at 10 µM. 4,900 tested, 4% active;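 active = thallium signal drop more than 5 SD beyond the mean of the no-compound control wells, seen in both duplicate plates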;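 note: signal is fluorescence rise after thallium addition divided by baseline fluorescence; plate controls were assay buffer only for no effect and full block by chlorpromazine control for full effect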
# KCNK9 uninduced – thallium flux in non-induced HEK293 cells, confirmation, counter-screen for KCNK9 inhibitor project, cell-based, second counter screen, non-induced KCNK9-HEK293; shares compounds with KCNK9 block; FluxOR thallium flux; inhibition, % at 10 µM; 4,900 tested, 40% active; AID 492997, 2010;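 active = thallium signal drop beyond 5 SD of the untreated control mean, on both duplicate plates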;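 note: plate controls were buffer only IC0 wells for no effect and SID17386958 at its maximal inhibitory level for full effect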
# KCNK3 confirm – retest of human KCNK3 channel inhibitors, confirmation, CHO cells, FluxOR thallium flux, triplicate; shares compounds with KCNK3 block; FluxOR fluorescence; 0% buffer, 100% carvedilol maximal block; ratio percent of control, % at 10 µM; 2,400 tested, 99% active;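 active = ratio percent of control, averaged over triplicates, above buffer control mean plus 5 SD, cut at about 64% in these data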;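 note: ratio is the fluorescence rise from min to max over baseline after thallium stimulus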
# KCNK3 uninduced – thallium flux inhibition in non-induced cells, primary screen, counter-screen for KCNK3 inhibitor project, cell-based, non-induced KCNK3 line, FluxOR thallium, triplicate; shares compounds with KCNK3 block; non-induced KCNK3 parental cells; active compounds read low; thallium flux ratio (lower = more inhibition) at 10 µM; 2,400 tested, 40% active; AID 651747, 2012;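 active = thallium flux ratio, averaged over three wells, more than 5 SD below the buffer control mean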;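 note: host cells are CHO cells without KCNK3 induction; ratio is peak minus trough fluorescence over baseline then normalized to buffer controls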
# Starred values were filed as active, the others as inactive; i = inactive; ? = inconclusive; nt = not tested or not shown.
SMILES,KCC2 mod,KCNK9 block,hERG rescue,KCNK3 block,KCNQ1 block,KCNQ1 act,KCC2 secondary,KCC2 bumet counter,KCC2 sec2,HEK293 Tl flux,KCC2 retest ouab,HEK counter2,KCNK9 block conf,Kir2-1 spec,KCNK9 uninduced,others
O=C(NCCc1cn2ccccc2n1)c1cc(COc2ccc3ncccc3c2)on1,nt,i,-27,-14*,i,i,0.0076,0.0064,0.03,0.0074,?,0.0097,nt,nt,nt,KCNK3 confirm=130*;KCNK3 uninduced=i
CN(C)CCCN(C(=O)c1sc2ccccc2c1Cl)c1nc2c(F)cccc2s1,0.23,i,-26,i,i,i,nt,nt,nt,nt,nt,nt,nt,nt,nt,
O=C(Nc1nc(-c2cccs2)cs1)c1ccc(Cl)s1,3.1*,i,4,-23*,i,i,0.0085,0.015*,0.028,0.0086*,0.021,0.0098,nt,nt,nt,KCNK3 confirm=86*;KCNK3 uninduced=i
O=C(CN1CCC(NC(=O)c2cccc(F)c2)CC1)NCc1ccccc1F,nt,i,-14,i,i,i,0.0089,0.0068,0.031,0.0073,0.033,0.01,nt,nt,nt,
N/C(=N\OC(=O)C1CCCCC1)c1ccc(Br)cc1,nt,i,-3,i,i,i,nt,nt,nt,nt,nt,nt,nt,nt,nt,
Cc1ccc2nc(NC(=S)NC(=O)c3ccco3)sc2c1,64*,i,36*,i,i,57*,0.024*,0.15*,0.057*,0.084*,0.076*,0.042*,i,i,i,
COc1ccc(C(=O)CSC2=C(C#N)C3(CCCCC3)C(C#N)=C(N)N2)cc1,-2.9,i,-22,-10*,i,i,0.0073,0.0052,0.034,0.0064*,0.016*,0.011,nt,nt,nt,KCNK3 confirm=112*;KCNK3 uninduced=0.12*
Cc1ccc(NC2=CC(=O)CC(c3ccco3)C2)c(N)c1 (stereo not given),-0.6,i,-9,i,i,i,nt,nt,nt,nt,nt,nt,nt,nt,nt,
CCOC(=O)CC1C(=O)NCCN1c1nc2ccc(C)cn2c(=O)c1/C=C1\SC(=S)N(CC(C)C)C1=O (stereo not given),-5.2*,-9.9*,-19,i,8*,i,0.0035*,0.00041*,0.014*,0.0033*,0.0071*,0.0049*,46%*,43%*,62%*,
COc1cccc(CN(C)C(=O)c2cc(COc3ccc4ncccc4c3)on2)c1,nt,i,-19,-9.8*,i,i,0.0071,0.0036,0.025*,?,0.014*,0.0099,nt,nt,nt,KCNK3 confirm=120*;KCNK3 uninduced=i
CCN(Cc1cccs1)C(=O)CN1C(=O)NC(c2ccccc2)(c2ccccc2)C1=O,nt,nt,nt,i,nt,nt,nt,nt,nt,nt,nt,nt,nt,nt,nt,
CC(C)(C)OC(=O)N(CCc1ccccc1)Cc1cccc(OCc2cccc(NC(=O)c3ccccc3)c2)c1,nt,nt,nt,i,nt,nt,nt,nt,nt,nt,nt,nt,nt,nt,nt,
CN1c2ccccc2C(C)(C)[C@]12C=Cc1cc(O)ccc1O2,-3.4*,i,-27,i,13*,i,0.0075,?,0.033,0.007,0.016*,0.011,i,33%*,i,
CCC(C)(C)n1nnnc1C(c1ccc2ncccc2c1)N1CCN(c2nc3ccccc3s2)CC1 (stereo not given),nt,-15*,-7,i,i,i,0.0085,0.0062,0.031,0.007,0.016*,0.011,47%*,i,45%*,

# Screening data deposited in PubChem BioAssay by several laboratories.
